Test results as given in ChEMBL document CHEMBL3232705, “Discovery of isoquinolinone indole acetic acids as antagonists of chemoattractant receptor homologous molecule expressed on Th2 cells (CRTH2) for the treatment of allergic inflammatory diseases” (J Med Chem, 2014).
Calls of active or inactive are those of the source. No cut-off for these calls is given here.

Experiments:
[1] = Oral bioavailability in monkey at 10 mg/kg; type: ADME, organism-based, Macaca mulatta; conditions: rhesus monkey, in vivo
Ovis aries [2] = experiment: Inhibition of carbachol-induced airway hyperresponsiveness in sheep at 3 mg/kg, iv bid; type: functional, organism-based; parameters: dose 3 mg/kg
Salmonella typhimurium = experiment: Genotoxicity in Salmonella typhimurium by AMES test; type: toxicity, organism-based; conditions: salmonella enterica subsp. enterica serovar typhimurium
Cytochrome P450 2C19 = Cytochrome P450 2C19 (Homo sapiens, UniProt P33261); experiment: Inhibition of CYP2C19 (unknown origin); type: ADME
Sequence of Cytochrome P450 2C19 (P33261 whole entry): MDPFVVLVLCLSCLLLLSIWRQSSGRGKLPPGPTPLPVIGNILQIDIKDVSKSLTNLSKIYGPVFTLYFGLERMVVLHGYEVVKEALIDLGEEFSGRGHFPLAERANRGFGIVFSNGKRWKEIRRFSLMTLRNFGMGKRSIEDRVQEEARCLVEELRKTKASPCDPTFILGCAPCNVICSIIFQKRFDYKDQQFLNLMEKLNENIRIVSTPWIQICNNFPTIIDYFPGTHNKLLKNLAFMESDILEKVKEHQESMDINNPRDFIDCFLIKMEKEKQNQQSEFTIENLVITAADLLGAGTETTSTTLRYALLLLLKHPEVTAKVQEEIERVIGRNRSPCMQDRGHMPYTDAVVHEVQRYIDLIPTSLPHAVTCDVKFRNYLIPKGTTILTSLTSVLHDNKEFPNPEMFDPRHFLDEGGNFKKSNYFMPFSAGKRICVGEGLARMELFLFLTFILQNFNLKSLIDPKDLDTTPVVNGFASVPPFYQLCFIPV

Cavia porcellus [3] = experiment: Antiallergic activity in ovalbumin-induced allergic lung inflammation Hartley guinea pig model assessed as eosinophil level in bronchoalveolar lavage fluid at 20 mg/kg, po administered 1 hr before and 6 hrs after ovalbumin challenge after 24 hrs; type: functional, organism-based; parameters: dose 20 mg/kg
Procedure, shortened: (§1)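 Female Hartley guinea pigs (375–425 g) sensitized ip on days 1 and 5 with 100 μg OVA plus 100 mg aluminum hydroxide in PBS, then challenged on day 15 with aerosolized 0.01% OVA for 60 min. Dosed orally 1 h before and 6 h after challenge; vehicle was Tween 80 in cherry syrup. On day 16, lungs lavaged with 2 × 10 mL PBS. Total cells counted by hemocytometer; differentials from stained cytospins. Unpaired t test.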

Ovis aries [4] = experiment: Inhibition of allergen-induced mucociliary clearance in sheep assessed as tracheal mucus velocity at 3 mg/kg, iv measured at 4 hrs (reference value: 47%); type: functional; conditions: Trachea
Procedure, shortened: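 Five sheep received 3 mg/kg iv around allergen challenge. Tracheal mucus velocity measured at 4 h and 8 h and expressed as % of baseline.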

Ovis aries [5] = experiment: Inhibition of Ascaris-induced airway bronchoconstriction in sheep assessed as inhibition of early phase allergic airway bronchoconstriction at 1 mg/kg, iv qd for 7 days; type: functional, organism-based; parameters: dose 1 mg/kg
Procedure, shortened: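 Sheep given 1 mg/kg iv once daily for 7 days before Ascaris suum allergen challenge. Early and late responses read as airway resistance above baseline, compared with each animal's historical untreated values. After the AHR measurement, three bronchi per sheep were lavaged for cell counts.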

Cavia porcellus [6] = experiment: Antiallergic activity in ovalbumin-induced allergic lung inflammation Hartley guinea pig model assessed as total cellularity in bronchoalveolar lavage fluid at 20 mg/kg, po administered 1 hr before and 6 hrs after ovalbumin challenge measured after 24 hrs; type: functional, organism-based; parameters: dose 20 mg/kg; procedure, shortened: as §1
[7] = Volume of distribution at steady state in monkey at 2 mg/kg, iv; type: ADME, organism-based, Macaca mulatta; parameters: dose 2 mg/kg, route intravenous; conditions: rhesus monkey, in vivo, read-out: Vdss

Which bioavailability [1] does the source give for Cc1c(-c2cn(C(C)C)c(=O)c3ccccc23)c2cc(F)ccc2n1CC(=O)O here?
Its bioavailability is 69%.

What about the inhibition (Ovis aries [2]) of the same molecule?
The inhibition was “Active”.

What about the Activity (Salmonella typhimurium) of the same molecule?
The Activity was “Non-toxic”.

What about the IC50 (Cytochrome P450 2C19) of the same molecule?
Its IC50 is over 100 µM.

What about the inhibition (Cavia porcellus [3]) of the same molecule?
Its inhibition is “Active”.

What about the inhibition in vivo at 3 mg/kg (Ovis aries [4]) of the same molecule?
The inhibition in vivo at 3 mg/kg was 70%.

What about the inhibition (Ovis aries [5]) of the same molecule?
Its inhibition is “Active”.

And the inhibition (Cavia porcellus [6])?
Its inhibition is “Active”.

And the Vd [7]?
Its Vd is 0.95 L/kg.
